16 compounds from ChEMBL document CHEMBL1136967, “High-affinity, non-nucleotide-derived competitive antagonists of platelet P2Y12 receptors” (J Med Chem, 2009) can be followed below.

Usually Ki stands for a measure of affinity in units of concentration, obtained from inhibition or displacement. In general, inhibition refers to the share of the control response that was lost under treatment. Low values mean a weak effect, high ones a strong effect.

Each structure is given as a SMILES string.

Tested on in one test: not listed separately
Description: Cytotoxicity against human 1321N1 cells at 0.1 uM after 72 hrs to 144 hrs by MTT assay. In kind it is functional. The method in brief:
(§1)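 1321N1 astrocytoma and 1539 melanoma cells grown in DMEM with 10% FCS and penicillin/streptomycin at 37 °C, 5% CO2. Seeded at 2000 cells/well for 24 h, then medium replaced and compound added from 10 mM DMSO stocks (final DMSO 1%). Incubation 72-144 h, then MTT (5 mg/mL stock) for 1 h. Formazan dissolved in DMSO, A570 read against 690 nm reference. Viability relative to 1% DMSO wells; triplicates, 3-8 experiments.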
In general terms: Tetrazolium assays rely on reduction of a dye to a coloured formazan, in cell work by metabolically active cells.
Compound `Nc1c(S(=O)(=O)[O-])cc(Nc2cccc3ccccc23)c2c1C(=O)c1ccccc1C2=O.[Na+]` came in with an Activity of 114%.
The same measure, in the same setting: then `Nc1c(S(=O)(=O)[O-])cc(Nc2ccc(Cl)cc2)c2c1C(=O)c1ccccc1C2=O.[Na+]`, with 117%.

For a further test, the target named is T1, P2Y purinoceptor 12 (Homo sapiens, UniProt Q9H244). Description: Displacement of [3H]PSB0413 from human platelet P2Y12 receptor. The method in brief: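 Membranes from outdated human blood-bank platelets (4-5 days post-donation), washed, centrifuged, homogenized, stored at -80 °C. 100 µg protein incubated with 5 nM [³H]PSB-0413 in 50 mM Tris-HCl pH 7.4 for 1 h at rt, then filtered over GF/B. Nonspecific binding with 1 mM ADP. Screen at 10 µM. Ki from curves of 6-7 concentrations over 3 log units. At least three experiments in triplicate.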
T1 sequence (Q9H244 whole entry): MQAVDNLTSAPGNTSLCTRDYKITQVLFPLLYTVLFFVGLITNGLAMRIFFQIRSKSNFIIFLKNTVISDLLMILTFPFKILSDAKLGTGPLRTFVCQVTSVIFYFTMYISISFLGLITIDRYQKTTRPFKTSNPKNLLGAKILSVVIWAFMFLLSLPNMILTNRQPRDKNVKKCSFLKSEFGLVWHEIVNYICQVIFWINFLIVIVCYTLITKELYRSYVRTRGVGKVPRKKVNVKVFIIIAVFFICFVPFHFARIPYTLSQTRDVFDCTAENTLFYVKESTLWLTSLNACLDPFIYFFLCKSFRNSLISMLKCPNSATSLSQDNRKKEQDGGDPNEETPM
Regarding `Nc1ccc(Nc2cc(S(=O)(=O)O)c(N)c3c2C(=O)c2ccccc2C3=O)cc1`, the Ki was more than 10 µM.
The same measure, in the same setting: the result for `COc1ccc(CCNc2cc(S(=O)(=O)O)c(N)c3c2C(=O)c2ccccc2C3=O)cc1OC` reads more than 10 µM; that for `Nc1c(S(=O)(=O)O)cc(Nc2ccc(O)cc2)c2c1C(=O)c1ccccc1C2=O`, 10 µM.
Still for that read-out and setting: the result for `O=C1c2cccc(O)c2C(=O)c2c(O)cc(CO)cc21` [ALOE-EMODIN] reads more than 10 µM; that for `CN(C)[C@@H]1C(O)=C(C(N)=O)C(=O)[C@@]2(O)C(O)=C3C(=O)c4c(O)ccc(Cl)c4[C@@](C)(O)[C@H]3C[C@@H]12` [CHLORTETRACYCLINE], more than 10 µM; that for `Cc1cc(C)c(Nc2cc(S(=O)(=O)O)c(N)c3c2C(=O)c2ccccc2C3=O)c(C)c1` [ACID BLUE 129], more than 10 µM.
On the same count and under the same terms, then `Cc1cc(C)c(Nc2cc(S(=O)(=O)O)c(N)c3c2C(=O)c2ccccc2C3=O)c(C)c1N`, with more than 10 µM.
`COc1cc(O)c2c(c1)C(=O)c1cc(C)cc(O)c1C2=O` [PHYSCION]: the Ki is more than 10 µM.
Same read-out and setting: the result for `Nc1c(S(=O)(=O)[O-])cc(Nc2cccc3ccccc23)c2c1C(=O)c1ccccc1C2=O.[Na+]` reads more than 10 µM.
Same read-out and setting: the result for `O=C1c2c(O)ccc(O)c2C(=O)c2c(NCCNCCO)ccc(NCCNCCO)c21` [MITOXANTRONE] reads more than 10 µM; that for `Cc1cc(O)c2c(c1)Cc1cc(O)cc(O)c1C2=O` [EMODIN ANTHRONE], more than 10 µM; that for `Cc1cc(O)c2c(c1)C(=O)c1cccc(O)c1C2=O` [CHRYSOPHANOL], more than 10 µM.
The same measure, in the same setting: the result for `CC(=O)Nc1ccc(Nc2cc(S(=O)(=O)O)c(N)c3c2C(=O)c2ccccc2C3=O)cc1` reads more than 10 µM; that for `COc1cccc2c1C(=O)c1c(O)c3c(c(O)c1C2=O)C[C@@](O)(C(=O)CO)C[C@@H]3O[C@H]1C[C@H](N)[C@H](O)[C@H](C)O1` [DOXORUBICIN], more than 10 µM.
Compound `Nc1c(S(=O)(=O)O)cc(Nc2ccc(Nc3ncccn3)cc2)c2c1C(=O)c1ccccc1C2=O` gave a Ki of 10 µM.

A further test deals with T1, P2Y purinoceptor 12. Description: Displacement of [3H]PSB0413 from human platelet P2Y12 receptor at 10 uM. The method in brief:
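Human platelet membranes (100 µg protein) incubated with 5 nM [3H]PSB-0413 and test compound at 10 µM in 50 mM Tris-HCl pH 7.4 for 1 h at rt, then filtered over GF/B. Nonspecific binding defined with 1 mM ADP; result expressed as % inhibition of radioligand binding.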
A general note: Loss of bound radioactivity is the signal in a displacement assay; it reports binding, not function.
`Nc1ccc(Nc2cc(S(=O)(=O)O)c(N)c3c2C(=O)c2ccccc2C3=O)cc1` had an inhibition of 30%.
Regarding `COc1ccc(CCNc2cc(S(=O)(=O)O)c(N)c3c2C(=O)c2ccccc2C3=O)cc1OC`, the inhibition stood at 23%.
Same read-out and setting: then `Nc1c(S(=O)(=O)O)cc(Nc2ccc(O)cc2)c2c1C(=O)c1ccccc1C2=O`, with 50%.
Still for that read-out and setting: then `O=C1c2cccc(O)c2C(=O)c2c(O)cc(CO)cc21` [ALOE-EMODIN], with 2%; and `CN(C)[C@@H]1C(O)=C(C(N)=O)C(=O)[C@@]2(O)C(O)=C3C(=O)c4c(O)ccc(Cl)c4[C@@](C)(O)[C@H]3C[C@@H]12` [CHLORTETRACYCLINE], with 6%.
The same measure, in the same setting: the result for `Cc1cc(C)c(Nc2cc(S(=O)(=O)O)c(N)c3c2C(=O)c2ccccc2C3=O)c(C)c1` [ACID BLUE 129] reads 30%; that for `Cc1cc(C)c(Nc2cc(S(=O)(=O)O)c(N)c3c2C(=O)c2ccccc2C3=O)c(C)c1N`, 35%; that for `COc1cc(O)c2c(c1)C(=O)c1cc(C)cc(O)c1C2=O` [PHYSCION], 7%.
As to `Nc1c(S(=O)(=O)[O-])cc(Nc2cccc3ccccc23)c2c1C(=O)c1ccccc1C2=O.[Na+]`, the inhibition was determined as 25%.
The same measure, in the same setting: then `Cc1cc(O)c2c(c1)Cc1cc(O)cc(O)c1C2=O` [EMODIN ANTHRONE], with 1%; and `Cc1cc(O)c2c(c1)C(=O)c1cccc(O)c1C2=O` [CHRYSOPHANOL], with 13%; and `CC(=O)Nc1ccc(Nc2cc(S(=O)(=O)O)c(N)c3c2C(=O)c2ccccc2C3=O)cc1`, with 4%.
On the same count and under the same terms, then `COc1cccc2c1C(=O)c1c(O)c3c(c(O)c1C2=O)C[C@@](O)(C(=O)CO)C[C@@H]3O[C@H]1C[C@H](N)[C@H](O)[C@H](C)O1` [DOXORUBICIN], with 7%; and `Nc1c(S(=O)(=O)O)cc(Nc2ccc(Nc3ncccn3)cc2)c2c1C(=O)c1ccccc1C2=O`, with 57%.

Tested on in another test: not listed separately
As to the kind of experiment: Cytotoxicity against human 1321N1 cells at 1 uM after 72 hrs to 144 hrs by MTT assay. The class given is functional. The method in brief:
as §1
On to `Nc1c(S(=O)(=O)[O-])cc(Nc2cccc3ccccc23)c2c1C(=O)c1ccccc1C2=O.[Na+]`, for which the Activity is listed as 126%.
On the same count and under the same terms, the result for `Nc1c(S(=O)(=O)[O-])cc(Nc2ccc(Cl)cc2)c2c1C(=O)c1ccccc1C2=O.[Na+]` reads 116%.

Tested on in another test: not listed separately
Description: Cytotoxicity against human 1321N1 cells at 100 uM after 72 hrs to 144 hrs by MTT assay. The class given is functional. A digest of the protocol: as §1
In turn, `Nc1c(S(=O)(=O)[O-])cc(Nc2cccc3ccccc23)c2c1C(=O)c1ccccc1C2=O.[Na+]` registered an Activity of 116%.
`Nc1c(S(=O)(=O)[O-])cc(Nc2ccc(Cl)cc2)c2c1C(=O)c1ccccc1C2=O.[Na+]`: the Activity worked out at 120%.

Tested on in the next test: not listed separately
As to the kind of experiment: Cytotoxicity against human 1539 cells at 0.1 uM after 72 hrs to 144 hrs by MTT assay. The class given is functional. The method in brief:
as §1
`Nc1c(S(=O)(=O)[O-])cc(Nc2cccc3ccccc23)c2c1C(=O)c1ccccc1C2=O.[Na+]`: the Activity is given as 96%.
As for `Nc1c(S(=O)(=O)[O-])cc(Nc2ccc(Cl)cc2)c2c1C(=O)c1ccccc1C2=O.[Na+]`, the Activity amounted to 99%.

Tested on in another test: not listed separately
Description: Cytotoxicity against human 1539 cells at 1 uM after 72 hrs to 144 hrs by MTT assay. The class given is functional. A digest of the protocol:
as §1
`Nc1c(S(=O)(=O)[O-])cc(Nc2cccc3ccccc23)c2c1C(=O)c1ccccc1C2=O.[Na+]` yielded an Activity of 95%.
The same measure, in the same setting: the result for `Nc1c(S(=O)(=O)[O-])cc(Nc2ccc(Cl)cc2)c2c1C(=O)c1ccccc1C2=O.[Na+]` reads 95%.

Tested on in the next test: not listed separately
Description: Cytotoxicity against human 1539 cells at 100 uM after 72 hrs to 144 hrs by MTT assay. In kind it is functional. The method in brief: as §1
For `Nc1c(S(=O)(=O)[O-])cc(Nc2cccc3ccccc23)c2c1C(=O)c1ccccc1C2=O.[Na+]`, the Activity is 89%.
Still for that read-out and setting: then `Nc1c(S(=O)(=O)[O-])cc(Nc2ccc(Cl)cc2)c2c1C(=O)c1ccccc1C2=O.[Na+]`, with 129%.
